# Tested on: HEK-293T
# Experiment: Multiplex assay against HEK293T
# Format: toxicity, cell-based
# Settings: human
# Summary of the method: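 Four dyes were applied at seeding to live cells: Hoechst33342, BioTracker Green Microtubule Cytoskeleton Dye, MitoTracker Red and Annexin V Alexa Fluor 680. Imaging after compound addition used a CQ1 microscope at 37°C and 5% CO2. CellPathfinder machine-learning gating then sorted cells into Hoechst high-intensity objects or normal cells, normal cells into healthy, pyknosed or fragmented nuclei, and pyknosed cells into mitotic or apoptotic, with tubulin, mitochondrial-mass and membrane-permeability phenotypes given as per cents of healthy-nucleus cells.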
# [1] = 12 h, 1 µM, compound concentration 1 uM, replicate 1
# [2] = 12 h, 1 µM, compound concentration 1 uM, replicate 2
# [3] = 12 h, 10 µM, compound concentration 10 uM, replicate 1
# [4] = 12 h, 10 µM, compound concentration 10 uM, replicate 2
# [5] = 24 h, 1 µM, compound concentration 1 uM, replicate 1
# [6] = 24 h, 1 µM, compound concentration 1 uM, replicate 2
# [7] = 24 h, 10 µM, compound concentration 10 uM, replicate 1
# [8] = 24 h, 10 µM, compound concentration 10 uM, replicate 2
# [9] = 48 h, 1 µM, compound concentration 1 uM, replicate 1
# [10] = 48 h, 1 µM, compound concentration 1 uM, replicate 2
# [11] = 48 h, 10 µM, compound concentration 10 uM, replicate 1
# [12] = 48 h, 10 µM, compound concentration 10 uM, replicate 2
structure (smiles),measurement,setting,value
N#Cc1cc(F)cc(-c2nc(-c3ccc(F)cn3)no2)c1,Population Apoptotic (%),[1],38%
same,Population Fragmented Nuclei (%),[1],10%
same,Population Healthy Nuclei (%),[1],76%
same,Population Hoechst High Intensity Objects (%),[1],5%
same,Population Membrane Permeable-Phenotype (%),[1],0%
same,Population Mitochondria Different-Phenotype (%),[1],41%
same,Population Mitotic Cells (%),[1],61%
same,Population Normal (%),[1],95%
same,Population Pyknosed Nuclei (%),[1],12%
same,Population Tubulin-Different-Phenotype (%),[1],25%
same,Total Cell Count,[1],280
same,Population Apoptotic (%),[2],64%
same,Population Fragmented Nuclei (%),[2],6%
same,Population Healthy Nuclei (%),[2],77%
same,Population Hoechst High Intensity Objects (%),[2],8%
same,Population Mitochondria Different-Phenotype (%),[2],55%
same,Population Mitotic Cells (%),[2],36%
same,Population Normal (%),[2],91%
same,Population Pyknosed Nuclei (%),[2],15%
same,Population Tubulin-Different-Phenotype (%),[2],22%
same,Total Cell Count,[2],342
same,Population Apoptotic (%),[3],45%
same,Population Fragmented Nuclei (%),[3],10%
same,Population Healthy Nuclei (%),[3],73%
same,Population Hoechst High Intensity Objects (%),[3],4%
same,Population Membrane Permeable-Phenotype (%),[3],0%
same,Population Mitochondria Different-Phenotype (%),[3],51%
same,Population Mitotic Cells (%),[3],55%
same,Population Normal (%),[3],95%
same,Population Pyknosed Nuclei (%),[3],16%
same,Population Tubulin-Different-Phenotype (%),[3],29%
same,Total Cell Count,[3],383
same,Population Fragmented Nuclei (%),[4],8%
same,Population Healthy Nuclei (%),[4],77%
same,Population Hoechst High Intensity Objects (%),[4],10%
same,Population Mitochondria Different-Phenotype (%),[4],61%
same,Population Mitotic Cells (%),[4],54%
same,Population Normal (%),[4],89%
same,Population Pyknosed Nuclei (%),[4],13%
same,Population Tubulin-Different-Phenotype (%),[4],22%
same,Total Cell Count,[4],269
same,Population Apoptotic (%),[5],43%
same,Population Fragmented Nuclei (%),[5],9%
same,Population Healthy Nuclei (%),[5],77%
same,Population Hoechst High Intensity Objects (%),[5],6%
same,Population Membrane Permeable-Phenotype (%),[5],0%
same,Population Mitochondria Different-Phenotype (%),[5],19%
same,Population Mitotic Cells (%),[5],56%
same,Population Normal (%),[5],93%
same,Population Pyknosed Nuclei (%),[5],12%
same,Population Tubulin-Different-Phenotype (%),[5],12%
same,Total Cell Count,[5],353
same,Population Apoptotic (%),[6],48%
same,Population Fragmented Nuclei (%),[6],7%
same,Population Healthy Nuclei (%),[6],82%
same,Population Hoechst High Intensity Objects (%),[6],7%
same,Population Mitochondria Different-Phenotype (%),[6],36%
same,Population Mitotic Cells (%),[6],51%
same,Population Normal (%),[6],92%
same,Population Pyknosed Nuclei (%),[6],9%
same,Population Tubulin-Different-Phenotype (%),[6],15%
same,Total Cell Count,[6],463
same,Population Apoptotic (%),[7],41%
same,Population Fragmented Nuclei (%),[7],10%
same,Population Healthy Nuclei (%),[7],74%
same,Population Hoechst High Intensity Objects (%),[7],4%
same,Population Membrane Permeable-Phenotype (%),[7],0%
same,Population Mitochondria Different-Phenotype (%),[7],34%
same,Population Mitotic Cells (%),[7],58%
same,Population Normal (%),[7],95%
same,Population Pyknosed Nuclei (%),[7],14%
same,Population Tubulin-Different-Phenotype (%),[7],18%
same,Total Cell Count,[7],479
same,Population Apoptotic (%),[8],39%
same,Population Healthy Nuclei (%),[8],79%
same,Population Hoechst High Intensity Objects (%),[8],8%
same,Population Mitochondria Different-Phenotype (%),[8],40%
same,Population Mitotic Cells (%),[8],60%
same,Population Normal (%),[8],91%
same,Population Pyknosed Nuclei (%),[8],9%
same,Population Tubulin-Different-Phenotype (%),[8],12%
same,Total Cell Count,[8],363
same,Population Apoptotic (%),[9],35%
same,Population Fragmented Nuclei (%),[9],15%
same,Population Healthy Nuclei (%),[9],77%
same,Population Hoechst High Intensity Objects (%),[9],1%
same,Population Membrane Permeable-Phenotype (%),[9],1%
same,Population Mitochondria Different-Phenotype (%),[9],16%
same,Population Mitotic Cells (%),[9],64%
same,Population Normal (%),[9],98%
same,Population Pyknosed Nuclei (%),[9],6%
same,Population Tubulin-Different-Phenotype (%),[9],11%
same,Total Cell Count,[9],585
same,Population Apoptotic (%),[10],27%
same,Population Fragmented Nuclei (%),[10],11%
same,Population Healthy Nuclei (%),[10],81%
same,Population Hoechst High Intensity Objects (%),[10],0%
same,Population Mitochondria Different-Phenotype (%),[10],18%
same,Population Mitotic Cells (%),[10],72%
same,Population Normal (%),[10],99%
same,Population Tubulin-Different-Phenotype (%),[10],10%
same,Total Cell Count,[10],715
same,Population Apoptotic (%),[11],39%
same,Population Fragmented Nuclei (%),[11],16%
same,Population Healthy Nuclei (%),[11],75%
same,Population Hoechst High Intensity Objects (%),[11],1%
same,Population Membrane Permeable-Phenotype (%),[11],1%
same,Population Mitochondria Different-Phenotype (%),[11],18%
same,Population Mitotic Cells (%),[11],60%
same,Population Normal (%),[11],98%
same,Population Pyknosed Nuclei (%),[11],8%
same,Population Tubulin-Different-Phenotype (%),[11],9%
same,Total Cell Count,[11],643
same,Population Apoptotic (%),[12],48%
same,Population Healthy Nuclei (%),[12],77%
same,Population Hoechst High Intensity Objects (%),[12],4%
same,Population Mitochondria Different-Phenotype (%),[12],22%
same,Population Mitotic Cells (%),[12],51%
same,Population Normal (%),[12],95%
same,Population Pyknosed Nuclei (%),[12],5%
same,Population Tubulin-Different-Phenotype (%),[12],11%
same,Total Cell Count,[12],501
